From PubChem
In the library only some 3.5% were active in any assay of this set; here they are far more common.
APP 5'UTR act: activators of APP 5'UTR luciferase reporter, primary screen, SH-SY5Y cells. AID 1276, 2008. 190,000 tested, 1% active. SH-SY5Y APP 5'UTR luciferase reporter, luminescence; zero percent = DMSO vehicle wells. activation, % at 2 µM;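 active means activation above a set limit, based on mean plus 3 SD of controls, cut at about 140% in these data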
NF-kB neuron act: activators of NF-kB expression in neurons, primary screen, cell-based, HTS | 190,000 tested, 1.6% active | fold change at 12.5 µM | AID 1239, 2008 | human neuronal cells, NF-kB reporter expression; hits give high values; in the data active means fold change above about 3.3
STAT1 act: STAT1 signaling activators, primary screen, cell-based, HTS, luciferase reporter | NIH 3T3 STAT1-luciferase reporter, IFN-gamma, luminescence; 100% = IFN-gamma alone, no compound | activation (% of control), % at 5.5 µM | 200,000 tested, 2.6% active;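 active means activation above the screen-wide mean activation plus 3 SD, cut at about 130% in these data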
FLuc stim CS: FLuc activators, initial screening, artefact control for FLuc-dependent activation tests, biochemical, ATPlite luminescence; Luciferin 4-monooxygenase (Photinus pyralis), P08659; ATPlite luciferase biochemical, 10 min; 0 = ATP-free wells, 1 = DMSO control; activation factor at 10 µM; 200,000 tested, under 10 active; AID 1027, 2008;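 active means luciferase activation factor, scaled between plate controls, of at least 2 with compound at 10 µM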
Target sequence (P08659 whole entry, looked up): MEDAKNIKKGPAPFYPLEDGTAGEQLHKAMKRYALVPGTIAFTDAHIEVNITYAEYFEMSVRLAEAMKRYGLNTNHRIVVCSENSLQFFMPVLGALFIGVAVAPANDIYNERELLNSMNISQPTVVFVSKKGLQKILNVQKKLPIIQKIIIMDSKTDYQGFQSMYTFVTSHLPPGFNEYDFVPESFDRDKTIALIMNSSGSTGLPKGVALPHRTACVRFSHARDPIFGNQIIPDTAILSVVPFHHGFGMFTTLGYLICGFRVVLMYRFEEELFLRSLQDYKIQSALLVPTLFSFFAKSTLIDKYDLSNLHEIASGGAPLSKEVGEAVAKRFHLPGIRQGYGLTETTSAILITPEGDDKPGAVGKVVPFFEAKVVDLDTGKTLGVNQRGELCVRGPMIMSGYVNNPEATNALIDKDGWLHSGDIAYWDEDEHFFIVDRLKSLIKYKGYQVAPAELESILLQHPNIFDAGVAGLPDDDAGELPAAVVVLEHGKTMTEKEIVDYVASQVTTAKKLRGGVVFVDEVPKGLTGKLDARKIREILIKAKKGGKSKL
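Assay system: Luciferase/luciferin detection reagent, cell-free biochemical luciferase assay / Also added: ATP substrate / Schedule: 10 min at ambient temperature / Measured by: luminescence measurement of luciferase light output / Benchmarks: low control with PBS replacing ATP, high control enzyme plus ATP without compound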
FLuc inh counter: firefly luciferase enzyme inhibitors, primary screen, artefact control for luciferase-based inhibitor screens, biochemical, luminescence, ATPLite. 10 min. 200,000 tested, 1.5% active. inhibition, % at 10 µM. Luciferin 4-monooxygenase (Photinus pyralis), P08659;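 active means inhibition above about 50% when tested at 10 µM, limit read from the data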
Pf gametocyte: late stage P. falciparum gametocyte viability inhibitors, primary screen, ATP luminescence, HTS | P. falciparum stage V gametocytes, 24 h | inhibition, % at 10.9 µM | 150,000 tested, 0.065% active | AID 743093, 2013;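 active means inhibition above the mean plus 3 SD of compounds within the control limits, set per campaign, cut at about 38% in these data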
A number is an active result; . = inactive; / = no result shown.

SMILES | APP 5'UTR act | NF-kB neuron act | STAT1 act | FLuc stim CS | FLuc inh counter | Pf gametocyte
COc1cccc(OC)c1C(=O)Nc1ccc2c(c1)OCCO2 | . | . | . | . | . | .
CC(C)=C(NC(=O)c1ccccc1Br)C(=O)NCCc1nc2ccccc2[nH]1 | / | / | / | / | / | .
Cc1ccc(Cn2ccnc2C(=O)Nc2ccccc2)cc1 | . | . | 142.5 | . | . | .
CCS(=O)(=O)N1CCN(c2ccc([N+](=O)[O-])c(N3CCOCC3)c2)CC1 | . | . | . | . | . | /
Clc1ccc(C(c2nnnn2C2CCCC2)N2CCSCC2)cc1 (stereo unspecified) | . | . | . | . | . | .
O=c1oc2ccccc2n1CSC1=NCCS1 | . | 4.15 | . | . | . | .
O=C(Nc1nc(-c2ccccc2)cs1)c1ccc(N2CCOCC2)c([N+](=O)[O-])c1 | . | . | . | . | . | /
CCOC(=O)CCn1nc(-c2ccc(Cl)cc2)cc1N | . | . | 138 | . | . | /
Cc1cccnc1Nc1nc(-c2ccccc2)cs1 | / | / | / | / | / | .
Cc1cnc(NC(=O)c2cc3ccccc3o2)s1 | . | . | . | . | 88.7 | .
Cc1ccc2c(Cl)c(Cc3ccccc3)c(=S)[nH]c2n1 | / | / | / | / | / | .
Cc1csc(N/N=C/c2ccccn2)n1 | . | . | . | . | 92 | .
C#CCNc1c2c(nc3ncnn13)CC(C)CC2 (stereo unspecified) | / | / | / | / | / | .
CCOc1ccc(C(C)(C)C)cc1S(=O)(=O)Nc1ccncc1 | / | / | / | / | / | .
CC(=O)Nc1cc(C(=O)OCC(=O)c2ccccc2)ccc1C | . | . | 136 | . | . | /
N/C(Cc1ccc(Cl)c(Cl)c1)=N\OC(=O)c1cccs1 | . | . | . | . | . | .
COCCN(CCOC)c1ncnc2c1cnn2-c1ccc(Cl)cc1 | . | . | . | . | . | .
COc1ccc(-c2csc(NCc3ccco3)n2)cc1 | 158 | 6.2 | 135 | . | 72 | /
O=C(/C=C/c1ccccc1[N+](=O)[O-])N1CCN(C(=O)c2ccco2)CC1 | . | . | . | . | . | .
Cc1cc(C(=O)CN2C(=O)NC3(CCCCC3)C2=O)c(C)n1Cc1ccc2c(c1)OCO2 | . | . | . | . | . | /
CCOC(=O)c1sc2nc(N3CCOCC3)c3c(c2c1N)CC(C(C)C)OC3 (stereo unspecified) | . | . | . | . | . | .
Cc1ccsc1/C=C1\CCC(C2CCCC2)C1=O (stereo unspecified) | 202 | 5.9 | 140 | . | . | .
O=C(NCc1ccccc1)c1cccc(COc2ccccc2Cl)c1 | . | . | . | . | . | /
CC1=CCC2C(=O)N(c3ccc(N4CCOCC4)cc3)C(=O)C2C1 (stereo unspecified) | / | / | / | / | / | .
Cc1ccc(NC(=O)/C=C/c2ccc3c(c2)OCO3)nc1 | 152 | . | . | . | . | /
SMILES | APP 5'UTR act | NF-kB neuron act | STAT1 act | FLuc stim CS | FLuc inh counter | Pf gametocyte
Nc1nnn(-c2ccccc2)c1-c1ccccc1 | / | / | / | / | / | .
CN1N=C(C(=O)Nc2ccc3c(c2)CCC3)CCC1=O | . | . | 132 | . | . | .
C[C@@H]1CN(C(=O)c2nc3ccc(Cl)cn3c2CN2CCc3sccc3C2)C[C@H](C)O1 | . | . | . | . | . | .
COc1ccc2nc(SCc3cccc(C)c3)nc(C)c2c1 | . | 3.5 | 130 | . | . | .
Cc1cc(O)c(/C=N/Nc2ccc(F)cc2)c(=O)o1 | . | . | . | . | 68.0 | /
CCS(=O)(=O)c1ccc(C(=O)Nc2ccccc2OC)c(Cl)c1Cl | . | . | . | . | . | .
CC(C)Cn1c(/C=C/c2ccccc2)nc2ccccc21 | . | . | 136 | . | 58 | /
COc1cc(/C=C2/NC(=O)N(c3cccc(Cl)c3)C2=O)ccc1O | . | . | 134.1 | . | . | .
Cn1cnnc1SCCOc1ccc(Cl)cc1 | . | . | . | . | . | .
c1ccc2oc(-c3csc(N4CCOCC4)n3)cc2c1 | 137.7 | 5.79 | . | . | 85.8 | .
Cc1ccc(-c2nnc(CSc3nnc(C)s3)o2)cc1 | . | . | . | . | . | .
Cc1ccc(S(=O)(=O)Nc2ccc3c(c2)ncn3C(C)(C)C)cc1 | . | . | . | . | . | /
O=C(NCCc1ccccc1)c1noc2c1CCCCC2 | . | 3.76 | 139.8 | . | . | /
O=C(Nc1ccc(Cc2ccncc2)cc1)c1ccc(Cl)c([N+](=O)[O-])c1 | . | . | . | . | 76.5 | .
CCCCc1ccc(NC(=O)c2cnccn2)cc1 | 174 | 5.8 | . | . | 76 | .
Cc1cccc(-n2ncc3c(N(CCO)CCO)ncnc32)c1 | . | . | 130 | . | . | /
CCOC(=O)C1=C(CSc2nc(CC)c(C)cc2C#N)OC(N)=C(C#N)C1c1ccccc1 (stereo unspecified) | . | . | . | . | . | .
CC(C)c1ccc(NC(=O)COc2ccc(F)cc2C(=O)c2cnn(-c3ccccc3)c2)cc1 | . | . | 140 | . | . | /
COC(=O)c1ccc2nc(-c3ccc(S(C)(=O)=O)cc3)cn2c1 | . | . | 139 | . | . | .
Cc1cc(C)nc(NC(=O)c2ccc3c(c2)OCO3)c1 | . | . | . | . | 55.8 | /
CC(C)CC(COCc1ccc(C(F)(F)F)cc1)N1CCN(C(=O)c2ccc(C(F)(F)F)cc2)CCC1=O (stereo unspecified) | . | 3.92 | . | . | . | /
COc1ccccc1CNC(=O)COC(=O)c1ccc(Cl)c(N)c1 | . | . | . | . | . | .
CC(=Nc1ccc(Br)cc1)c1sc2ccccc2c1O | / | / | / | / | / | .
CC(=O)Nc1cccc(C(=O)OCc2ccccc2)c1 | . | . | . | . | . | /
Cc1ccc(NC(=O)c2ccc(CSc3nnnn3C)cc2)cc1 | . | . | . | . | 57 | /
SMILES | APP 5'UTR act | NF-kB neuron act | STAT1 act | FLuc stim CS | FLuc inh counter | Pf gametocyte
c1ccc(-n2ncc3c(NCCN4CCOCC4)ncnc32)cc1 | . | . | 133 | . | . | .
COc1ccc(C(=O)N2CC3(CC(c4ccc(Cl)cc4)=NO3)C[C@H]2C(=O)NCC(N)=O)cc1 (stereo partly specified) | . | . | . | . | . | /
COc1cc(/C=N/Nc2nc3ccccc3[nH]2)cc(OC)c1O | . | . | . | . | 61 | /
C(=N\Nc1nc2ccccc2s1)/c1ccccn1 | / | / | / | / | / | .
O=C(COC(=O)c1cccs1)Nc1ccc(S(=O)(=O)N2CCOCC2)cc1 | . | . | . | . | . | .
Cc1cccc(-n2ncc3c(NCc4ccccc4)ncnc32)c1 | . | . | . | . | . | /
CC(=O)Nc1cccc(NC(=O)CSc2nnc(Cc3cccn3C)n2-c2ccc(C)cc2)c1 | . | . | . | . | . | .
CC(C)Cn1cc(C(=O)NCC2CCCO2)c2c3ccccc3n(C)c2c1=O (stereo unspecified) | . | . | . | . | . | .
O=[N+]([O-])c1cccc2ccc(/C=C/c3ccc(Cl)cc3)nc12 | . | . | . | . | . | .
